# Experimental data published in ChEMBL document CHEMBL1149630, “Damipipecolin and damituricin, novel bioactive bromopyrrole alkaloids from the Mediterranean sponge Axinella damicornis” (2007).
# The source made the active and inactive calls. No cut-off for these calls is given here.
# Legend:
# [1] = system: Suberites domuncula; test: Effect on 5-HT/CaCl2 induced increase in intracellular calcium level in Suberites domunculas sponge cell pretreated for 5 mins at 1 ug/ml in relative to control
# [2] = Effect on 5-HT/CaCl2 induced increase in intracellular calcium level in rat primary neuronal cells pretreated for 5 mins at 0.3 ug/ml after 20 mins in relative to control; type: functional, Primary neuron
# In short: (§1)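 Rat cortical neurons from E17–18 Wistar embryos were grown serum-free on poly-L-lysine glass. They were loaded with 4 μM fura-2-AM for 1 h at 37 °C. Cells were preincubated 5 min with compound (0.01–10 µg/ml) in Ca/Mg-free Locke's, pH 7.4. 200 µM 5-HT plus 2.5 mM CaCl2 was added at 10 min. The 340/380 ratio increase was imaged over 20 min as % of DMSO/water control, ±SD of 3–5 experiments, ~90 cells each.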
# [3] = system: Neuron; test: Effect on NMDA/CaCl2 induced increase in intracellular calcium level in rat neuronal cells pretreated for 5 mins at 10 ug/ml after 20 mins in relative to control; type: functional
# In short: (§2)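 Rat cortical neurons were fura-2-loaded (4 μM, 1 h, 37 °C) and preincubated 5 min with 0.1, 1 or 10 µg/ml compound in Ca/Mg-free Locke's, pH 7.4. They were stimulated at 10 min with 200 µM NMDA plus 2.5 mM CaCl2. The fura-2 340/380 ratio change was followed for 20 min and set relative to the vehicle control (100%).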
# [4] = system: Neuron; test: Effect on L-glutamic acid/CaCl2 induced increase in intracellular calcium level in rat neuronal cells pretreated for 5 mins at 10 ug/ml after 20 mins in relative to control; type: functional
# In short: (§3)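 Rat cortical neurons were loaded with 4 μM fura-2-AM, then preincubated 5 min with 0.1, 1 or 10 µg/ml compound in Ca/Mg-free Locke's, pH 7.4. 200 µM L-glutamic acid plus 2.5 mM CaCl2 was added at 10 min. The 340/380 nm ratio increase was recorded over 20 min and expressed as % of vehicle control.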
# [5] = system: Neuron; test: Effect on L-glutamic acid/CaCl2 induced increase in intracellular calcium level in rat neuronal cells pretreated for 5 mins at 0.1 ug/ml after 20 mins in relative to control; type: functional
# In short: as §3
# [6] = system: Neuron; test: Effect on NMDA/CaCl2 induced increase in intracellular calcium level in rat neuronal cells pretreated for 5 mins at 1 ug/ml after 20 mins in relative to control; type: functional
# In short: as §2
# [7] = system: Neuron; test: Effect on NMDA/CaCl2 induced increase in intracellular calcium level in rat neuronal cells pretreated for 5 mins at 0.1 ug/ml after 20 mins in relative to control; type: functional
# In short: as §2
# [8] = system: Neuron; test: Effect on L-glutamic acid/CaCl2 induced increase in intracellular calcium level in rat neuronal cells pretreated for 5 mins at 1 ug/ml after 20 mins in relative to control; type: functional
# In short: as §3
# [9] = system: HeLa; test: Cytotoxicity against HeLa cells at 10 ug/ml after 72 hrs by MTT assay; type: functional, cell-based; conditions: Homo sapiens
# In short: (§4)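 Cells exposed 72 h to a range of concentrations; viability by MTT colorimetric read at 595 nm after overnight incubation at 37 °C. PC12 grown in DMEM/10% FCS/5% horse serum; HeLa and L5178y in RPMI 1640/10% FCS; all at 37 °C, 5% CO2.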
# [10] = system: Primary neuron; test: Effect on 5-HT/CaCl2 induced increase in intracellular calcium level in rat primary neuronal cells pretreated for 5 mins at 3 ug/ml after 20 mins in relative to control; type: functional, cell-based
# In short: as §1
# [11] = system: Primary neuron; test: Effect on 5-HT/CaCl2 induced increase in intracellular calcium level in rat primary neuronal cells pretreated for 5 mins at 10 ug/ml after 20 mins in relative to control; type: functional, cell-based
# In short: as §1
# [12] = Effect on 5-HT/CaCl2 induced increase in intracellular calcium level in rat primary neuronal cells pretreated for 5 mins at 0.03 ug/ml after 20 mins in relative to control; type: functional, Primary neuron
# In short: as §1
# [13] = system: Primary neuron; test: Effect on 5-HT/CaCl2 induced increase in intracellular calcium level in rat primary neuronal cells pretreated for 5 mins at 0.01 ug/ml after 20 mins in relative to control; type: functional, cell-based
# In short: as §1
# [14] = system: L5178Y; test: Cytotoxicity against L5178y cells at 10 ug/ml after 72 hrs by MTT assay; type: functional, cell-based
# In short: as §4
# [15] = Effect on 5-HT/CaCl2 induced increase in intracellular calcium level in rat primary neuronal cells pretreated for 5 mins at 0.1 ug/ml after 20 mins in relative to control; type: functional, Primary neuron
# In short: as §1
# [16] = Effect on 5-HT/CaCl2 induced increase in intracellular calcium level in rat primary neuronal cells pretreated for 5 mins at 1 ug/ml after 20 mins in relative to control; type: functional, Primary neuron
# In short: as §1
# [17] = system: Suberites domuncula; test: Effect on 5-HT/CaCl2 induced increase in intracellular calcium level in Suberites domunculas sponge cell pretreated for 5 mins at 0.1 ug/ml in relative to control
# [18] = system: Primary neuron; test: Effect on 5-HT/CaCl2 induced increase in intracellular calcium level in rat primary neuronal cells pretreated for 5 mins at 0.1 ug/ml after 10 mins; type: functional, cell-based
# [19] = system: PC-12; test: Cytotoxicity against PC12 cells at 10 ug/ml after 72 hrs by MTT assay; type: functional, cell-based
# In short: as §4
# [20] = system: PC-12; test: Effect on 5-HT/CaCl2 induced increase in intracellular calcium level in PC12 cells pretreated for 5 mins at 1 ug/ml after 20 mins in relative to control; type: functional
# In short: (§5)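 Cells on poly-L-lysine coverglass, loaded with 10 μM fura-2-AM (1 h, 37 °C), washed, held 1 h. In Ca2+/Mg2+-free Locke's solution pH 7.4, 1 μg/ml compound added for 5 min, then 200 μM 5-HT plus 2.5 mM CaCl2 at 10 min. 340/380 nm ratio recorded ≥20 min; rise vs 0.1% DMSO or water control set to 100%; three independent experiments, mean ± SD.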
# [21] = system: HEK293; test: Effect on 5-HT/CaCl2 induced increase in intracellular calcium level in HEK cells pretreated for 5 mins at 1 ug/ml after 20 mins in relative to control; type: functional, cell-based; conditions: Homo sapiens
# In short: as §5
smiles,measurement,setting,value
O=C(O[C@@H]1CCN[C@@H](C(=O)O)C1)c1cc(Br)c[nH]1 [DAMIPIPECOLIN],Activity,[1],inactive
same,Activity,[2],29.7%
same,Activity,[3],105.9%
same,Activity,[4],96.6%
same,Activity,[5],83.3%
same,Activity,[6],70.4%
same,Activity,[7],114.1%
same,Activity,[8],90.5%
same,Activity,[9],Not toxic
same,Activity,[10],inactive
same,Activity,[11],inactive
same,Activity,[12],71.6%
same,Activity,[13],inactive
same,Activity,[14],Not toxic
same,Activity,[15],11.2%
same,Activity,[16],38%
same,Activity,[17],inactive
same,Activity,[18],Active
same,Activity,[19],Not toxic
C[N+]1(C)C[C@H](OC(=O)c2cc(Br)c[nH]2)C[C@@H]1C(=O)[O-] [DAMITURICIN],Activity,[9],Not toxic
same,Activity,[20],43.8%
same,Activity,[14],Not toxic
same,Activity,[21],inactive
same,Activity,[19],Not toxic
